Series [1] deals with Histone deacetylase (Homo sapiens) (UniProt Q13547+O15379+Q9UBN7+Q92769+Q9UQL6+Q8WUI4+Q9BY41+Q96DB2+P56524+Q9UKV0+Q969S8). The experiment in a line: Inhibition of Class 1 histone deacetylase in human HeLa cells assessed as induction in p21 protein expression at 3 uM incubated for 16 hrs by luciferase reporter gene assay relative to HDAC inhibitor entinostat. The series is classed as cell-based. Further details: scale not given: the % may be the effect or the level left. A general note: A reporter such as luciferase makes a cellular process visible.

A short description of series [2]: Volume of distribution at steady state in BALB/C mouse at 10 mg/kg, po or 2 mg/kg, iv by LC-MS/MS method. Further details: unit not given here. It is filed as ADME, organism-based. The settings on record: in vivo, read-out: Vdss. The procedure, abridged: (§1)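 Single-dose PK: iv bolus 2 mg/kg in 5% DMSO/40% PEG400/55% saline and/or oral gavage 10 mg/kg as 0.445% microcrystalline cellulose microsuspension; BALB/C nude mice (15−20 g, N = 16 per arm) or male Sprague−Dawley rats (250 ± 20 g, N = 3). Blood at eight (po) or nine (iv) time points into sodium heparin, plasma by LC-MS/MS, noncompartmental analysis.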

Series [3] is described as follows: Clearance in human liver microsomes at 1 uM incubated for 10 mins by LC-MS/MS method. The series is classed as ADME, Microsome. The procedure, abridged:
(§2)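 Liver microsomes (human or mouse, 0.5 mg/mL) in 100 mM potassium phosphate pH 7.4 with 1 μM compound, prewarmed 10 min at 37 °C, started with NADPH (10 mM); stopped at 0, 3, 6, 9, 15, 30 min with ice-cold methanol containing tolbutamide internal standard; LC-MS/MS. Hepatic clearance (mL/min/kg) calculated from intrinsic clearance.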

Series [4] in a line: Cmax in BALB/C mouse at 10 mg/kg, po or 2 mg/kg, iv by LC-MS/MS method. The settings on record: BALB/C, in vivo. The series is classed as ADME, organism-based. The procedure, abridged:
(§3)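 Female-unspecified BALB/C nude mice (15−20 g, N = 16 per arm); iv bolus 2 mg/kg in 5% DMSO/40% PEG400/55% saline and/or oral gavage 10 mg/kg as 0.445% microcrystalline cellulose microsuspension. Blood sampled at nine (iv) or eight (po) time points into sodium heparin tubes; plasma by LC-MS/MS; noncompartmental analysis.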

A short description of series [5]: Clearance in mouse liver microsomes at 1 uM incubated for 10 mins by LC-MS/MS method. The series is classed as ADME, Microsome. The procedure, abridged:
as §2
In general terms: Microsomes from liver hold many membrane-bound enzymes, among them those of drug oxidation.

Series [6] is described as follows: Tmax in BALB/C mouse at 10 mg/kg, po or 2 mg/kg, iv by LC-MS/MS method. It is filed as ADME, organism-based. The settings on record: BALB/C, in vivo. The procedure, abridged: as §1
Series [7] can be described thus: AUC in BALB/C mouse at 10 mg/kg, po or 2 mg/kg, iv by LC-MS/MS method. The following applies: BALB/C, plasma. The series is classed as ADME, organism-based, Plasma. The procedure, abridged:
as §3

Series [8] is described as follows: Clearance in BALB/C mouse at 10 mg/kg, po or 2 mg/kg, iv by LC-MS/MS method. The settings on record: in vivo. It is filed as ADME, organism-based. The procedure, abridged: as §3
A short description of series [9]: Half life in BALB/C mouse at 10 mg/kg, po or 2 mg/kg, iv by LC-MS/MS method. The series is classed as ADME, organism-based. The following applies: BALB/C, in vivo. The procedure, abridged: as §3
Series [10] is described as follows: Oral bioavailability in BALB/C mouse at 10 mg/kg by LC-MS/MS method. It is filed as ADME, organism-based. The settings on record: BALB/C, in vivo. The procedure, abridged: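 Bioavailability from single-dose iv (2 mg/kg, 5% DMSO/40% PEG400/55% saline) and oral gavage (10 mg/kg, 0.445% microcrystalline cellulose microsuspension) studies in BALB/C nude mice (N = 16 per arm); plasma at eight (po) or nine (iv) time points, LC-MS/MS, noncompartmental analysis.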

Series [11] can be described thus: Solubility in 50 mM phosphate buffer at pH 6.5 by HPLC method. It is filed as physicochemical. The procedure, abridged:
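10 mM DMSO stock dried, residue redissolved in 50 mM phosphate buffer pH 6.5, stirred 1 h and shaken 2 h, left overnight, filtered and analysed by HPLC against calibration standards of 50−500 μM diluted from the DMSO stock.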

Usually Cmax stands for the peak of the concentration-time curve. What is called Tmax is the time from dosing to the highest level. A word on the AUC: it is the area under the concentration-time curve, a measure of exposure. Broadly, the half-life is how long it takes for the measured level to halve. One may read the bioavailability as the share of a dose that reaches the circulation, judged against a reference dose that is usually intravenous. The term solubility denotes how much of the substance goes into solution per volume.

Values after ≈ are worked out from the molar mass of the structure shown.

As for `CC(C)(C)N1C[C@H](C(=O)Nc2ccc(Cl)cc2)[C@@H](c2ccc(/C=C/C(=O)Nc3ccccc3N)cc2)C1` (racemic), the Activity in series [1] stood at 160%. Moreover, the Vd in [2] worked out at 31. For the same molecule, the CLhep predicted at 1 µM in series [3] is 8 mL/min/kg; in [5], 20 mL/min/kg. Further, in series [4], the Cmax was 113 ng/mL. For the same molecule, the time to peak (Tmax) in series [6] is 2 h. The molecule also came in with an AUC in [7] of 813 ng·h/mL. Moreover, in [8], the clearance came out at 60 mL/min/kg. In series [9], the half-life is 6.8 h. In [10], this molecule gave a bioavailability of 59%.
`CN(C)[C@H]1CCN(C(C(=O)Nc2ccc(C(F)(F)F)cc2)c2ccc(/C=C/C(=O)Nc3ccccc3N)cc2)C1` (some centres not stated): in series [1], the Activity was determined as 216%. For the same molecule, in series [5], the CLhep predicted at 1 µM is 34 mL/min/kg. Further, the clearance in series [8] was 67 mL/min/kg. In series [11], this molecule yielded a solubility of 610 µg/mL (≈ 1110 µM). Further, the bioavailability in series [10] was found to be 21%.
The corresponding values for `Nc1ccccc1NC(=O)/C=C/c1ccc(C(C(=O)Nc2ccc(Br)cc2)N2CC[C@H](O)C2)cc1` (some centres not stated) are 150%, 52 mL/min/kg, 8 mL/min/kg, 5 µg/mL (≈ 9.34 µM) and 13%.
The like results for `Nc1ccccc1NC(=O)/C=C/c1ccc(C(NCCN2CCOCC2)C(=O)Nc2ccc(C(F)(F)F)cc2)cc1` (racemic) were, in that order, 100%, 78 mL/min/kg, 122 mL/min/kg, 32 µg/mL (≈ 56.4 µM) and 11%.
Take `CC(C)(CO)N1C[C@H](C(=O)Nc2ccc(Cl)cc2)[C@@H](c2ccc(/C=C/C(=O)Nc3ccccc3N)cc2)C1` (racemic): the Activity in series [1] is 260%. In addition, the Vd in series [2] is 6.6. Further, the CLhep predicted at 1 µM in [3] was 12 mL/min/kg; in series [5], 40 mL/min/kg. This molecule also registered a Cmax in series [4] of 337 ng/mL. Moreover, the Tmax in series [6] was found to be 2 h. In [7], this molecule yielded an AUC of 743 ng·h/mL. Besides, the clearance in series [8] was 27 mL/min/kg. In [9], this molecule had a half-life of 1.1 h. In [10], the bioavailability is 12%.
On to `CN1C[C@H](C(=O)Nc2ccc(F)c(F)c2)[C@@H](c2ccc(/C=C/C(=O)Nc3ccccc3N)cc2)C1` (racemic), for which, in series [1], the Activity is 180%. In addition, the Vd in series [2] was 7.2. The molecule also showed a Cmax in [4] of 262 ng/mL. Also, the CLhep predicted at 1 µM in series [5] was 46 mL/min/kg. In [6], the Tmax is 1 h. Further, the AUC in series [7] was found to be 911 ng·h/mL. Besides, in [8], the clearance amounted to 53 mL/min/kg. Further, the half-life in series [9] was 4 h. Also, in series [10], the bioavailability came out at 29%.
Regarding `CN1C[C@H](C(=O)Nc2ccc(C3CC3)cc2)[C@@H](c2ccc(/C=C/C(=O)Nc3ccccc3N)cc2)C1` (racemic), the Activity in series [1] came out at 60%. Further, the figures for the CLhep predicted at 1 µM in [3] and in [5] were 12 mL/min/kg and 60 mL/min/kg, respectively.
The corresponding values for `CCNC(=O)N1C[C@H](C(=O)Nc2ccc(Cl)cc2)[C@@H](c2ccc(/C=C/C(=O)Nc3ccccc3N)cc2)C1` (racemic) are 40%, 9 mL/min/kg and 25 mL/min/kg.
The like results for `CN1C[C@H](C(=O)Nc2ccccn2)[C@@H](c2ccc(/C=C/C(=O)Nc3ccccc3N)cc2)C1` (racemic) were, in that order, 140%, 8 mL/min/kg and 40 mL/min/kg.
The corresponding values for `CN1C[C@H](C(=O)Nc2cccc(F)c2)[C@@H](c2ccc(/C=C/C(=O)Nc3ccccc3N)cc2)C1` (racemic) are 190%, 6 mL/min/kg and 56 mL/min/kg.
For the molecule `Nc1ccccc1NC(=O)/C=C/c1ccc([C@H]2CN(C3CCOCC3)C[C@@H]2C(=O)Nc2ccc(Cl)cc2)cc1` (racemic), in series [1], the Activity came to 220%. In series [2], the Vd was found to be 5.6. The figures for the CLhep predicted at 1 µM in series [3] and in [5] were 12 mL/min/kg and 44 mL/min/kg, respectively. In [4], the peak concentration (Cmax) was found to be 315 ng/mL. In addition, the Tmax in series [6] was 0.17 h. In series [7], this molecule had an AUC of 1000 ng·h/mL. For the same molecule, in [8], the clearance is 39 mL/min/kg. The half-life in [9] is 4.9 h. For the same molecule, the bioavailability in [10] was 23%.
For the molecule `Cc1cccc(NC(=O)[C@H]2CN(C)C[C@@H]2c2ccc(/C=C/C(=O)Nc3ccccc3N)cc2)c1` (racemic), in series [1], the Activity came out at 350%. The CLhep predicted at 1 µM in series [3] was 14 mL/min/kg; in [5], 74 mL/min/kg.
The corresponding values for `CN1C[C@H](C(=O)Nc2ccc(Cl)cc2F)[C@@H](c2ccc(/C=C/C(=O)Nc3ccccc3N)cc2)C1` (racemic) are 200%, 11 mL/min/kg and 43 mL/min/kg.
The corresponding values for `CN1C[C@H](C(=O)Nc2ccc(Cl)c(Cl)c2)[C@@H](c2ccc(/C=C/C(=O)Nc3ccccc3N)cc2)C1` (racemic) are 160%, 14 mL/min/kg and 36 mL/min/kg.
The like results for `CN1C[C@H](C(=O)Nc2ccccc2F)[C@@H](c2ccc(/C=C/C(=O)Nc3ccccc3N)cc2)C1` (racemic) were, in that order, 170%, 10 mL/min/kg and 67 mL/min/kg.
Take `Nc1ccccc1NC(=O)/C=C/c1ccc(C(NCCO)C(=O)Nc2ccc(C(F)(F)F)cc2)cc1` (racemic): the Activity in series [1] is 117%. For the same molecule, the CLhep predicted at 1 µM in series [5] was 33 mL/min/kg. The molecule also had a clearance in [8] of 49 mL/min/kg. For the same molecule, the concentration in solution in series [11] (solubility) came to 5 µg/mL (≈ 10 µM). Also, in [10], the bioavailability came to 71%.
Turning to `Cc1ccc(NC(=O)[C@H]2CN(C)C[C@@H]2c2ccc(/C=C/C(=O)Nc3ccccc3N)cc2)cc1` (racemic), in series [1], the Activity came out at 260%. Also, the CLhep predicted at 1 µM was 15 mL/min/kg in series [3] and 62 mL/min/kg in series [5].
`CC(C)N1C[C@H](C(=O)Nc2ccc(Cl)cc2)[C@@H](c2ccc(/C=C/C(=O)Nc3ccccc3N)cc2)C1` (racemic): in series [1], the Activity worked out at 230%. Further, in [2], the Vd stood at 32. The molecule further gave a Cmax in series [4] of 331 ng/mL. Also, the CLhep predicted at 1 µM in series [5] is 38 mL/min/kg. Moreover, in series [6], the Tmax is 2 h. The AUC in series [7] turned out to be 2080 ng·h/mL. The molecule also gave a clearance in [8] of 86 mL/min/kg. In series [9], this molecule showed a half-life of 5.4 h. The bioavailability in [10] is 100%.
`Nc1ccccc1NC(=O)/C=C/c1ccc([C@H]2CN(CC(F)(F)F)C[C@@H]2C(=O)Nc2ccc(Cl)cc2)cc1` (racemic): in series [1], the Activity turned out to be 100%. Further, the CLhep predicted at 1 µM in series [3] was 15 mL/min/kg; in series [5], 35 mL/min/kg.
As for `Nc1ccccc1NC(=O)/C=C/c1ccc([C@H]2CN(Cc3ccccc3)C[C@@H]2C(=O)Nc2ccc(Cl)cc2)cc1` (racemic), the Activity in [1] was 70%. For the same molecule, the CLhep predicted at 1 µM in series [3] was 3 mL/min/kg; in series [5], 81 mL/min/kg.
The corresponding values for `CN1C[C@H](C(=O)NC2CC2)[C@@H](c2ccc(/C=C/C(=O)Nc3ccccc3N)cc2)C1` (racemic) are 80%, 10 mL/min/kg and 7 mL/min/kg.
For the molecule `Nc1ccccc1NC(=O)/C=C/c1ccc([C@H]2CN(c3ncccn3)C[C@@H]2C(=O)Nc2ccc(Cl)cc2)cc1` (racemic), in series [1], the Activity is 120%. In addition, the CLhep predicted at 1 µM is 11 mL/min/kg in [3] and 44 mL/min/kg in series [5].

(Values after ChEMBL document CHEMBL2177000, “Pharmacokinetic optimization of class-selective histone deacetylase inhibitors and identification of associated candidate predictive biomarkers of hepatocellular carcinoma tumor response” (J Med Chem, 2012).)
